Z-score data for 34 molecules are collected here from PubChem BioAssay AID1381 (University of Pittsburgh Molecular Library Screening Center, 2008).

This test in a line: inhibitors of GR-EGFP nuclear translocation, primary screen, dynein cargo transport inhibitor project, imaging, high-content, 3617.4 mouse cells (AID 1381). Particulars: stimulated with dexamethasone, 1 µM. In short, it runs like this: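 Buffer or medium – tet-free medium with charcoal-stripped serum · Signal – automated 10x imaging of fixed Hoechst-stained cells · Also added – dexamethasone agonist, 1.0 µM final, for 30 min · Incubation – induction 48 h, compound 1 h, agonist 30 min · Read-out – GR-EGFP nuclear translocation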

Where [1] appears, read: measured here: cell count per field, at 20 µM.
Setting [2] is: measured here: cytoplasmic GR-EGFP intensity, at 20 µM, stronger effect = higher value.
Setting [3] is: measured here: nuclear GR-EGFP intensity, at 20 µM, stronger effect = lower value.

In all, about 220,000 compounds went through this assay and about 1,000 (0.45%) were called active.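 How the source made its calls: active means plate z-score of nuclear minus cytoplasmic receptor signal below a set negative limit, without overly bright fluorescence or cell loss (cut at about -3.5 in these data, passing the limit was not always enough); inactive means the rest, inconclusive results apart.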 For the sample, actives were picked, then their nearest neighbours and some compounds at random.

As to `CSCCC(NC(=O)COc1ccccc1)C(=O)Nc1ccc(C)cc1` (stereo unspecified), the z-score is 0.137 (inactive) (at 20 µM, stronger effect = lower value); 0.845 under setting [1]; 0.202 under setting [2]; 0.24 under setting [3].
`CCOC(=O)C1=C(C)OC(N)=C(C#N)C1c1cncc(-c2ccc(F)cc2)c1` (stereo unspecified): the z-score is -3.9 (active) (at 20 µM, stronger effect = lower value); -0.136 under setting [1]; 0.28 under setting [2]; -1.42 under setting [3].
Regarding `Cc1ccnc(N2CCN(C(=O)CSc3nc4ccccc4nc3N3CCCCC3)CC2)c1`, the z-score is, setting by setting: (at 20 µM, stronger effect = lower value) -1.05 (inactive); under setting [1], 0.232; under setting [2], -0.187; under setting [3], -0.257.
In the case of `Cc1ccc(CN2CCN(Cc3ccc(OCCO)cc3)CC2CCO)o1` (stereo unspecified), the z-score was 0.361 (inactive) (at 20 µM, stronger effect = lower value); 0.953 under setting [1]; -0.289 under setting [2]; -0.03 under setting [3].
For `O=C(CSc1nnc(-c2cccnc2)n1Cc1ccco1)c1ccc(Cl)cc1`, in that order: -0.358 (inactive), -0.0648, -0.209 and -0.055.
In the case of `CC(Nc1ccccc1)c1cccnc1` (stereo unspecified), the z-score reads like this: (at 20 µM, stronger effect = lower value) -0.716 (inactive); under setting [1], 0.0401; under setting [2], -0.305; under setting [3], -0.598.
For `O=C(/C=C/c1cccs1)c1cc(Cl)ccc1OC(=O)N1CCOCC1`, in that order: -4.66 (active), 0.865, 0.34 and -2.08.
For `CCN(CC)Cc1csc2ccc(Br)cc12`, the z-score was -0.627 (inactive) (at 20 µM, stronger effect = lower value); 1.15 under setting [1]; -0.13 under setting [2]; 0.249 under setting [3].
`Brc1ccc2c(c1)[C@H]1OCC[C@H]1[C@@H](c1cccs1)N2`: the z-score (at 20 µM, stronger effect = lower value) was 1.51 (inactive); the z-score under setting [1] was -1.61; the z-score under setting [2] was -0.149; the z-score under setting [3] was 1.53.
For `Cc1cc(C)c(C#N)c(SCc2[nH]nc3c2C(c2ccccc2)C(C#N)=C(N)O3)n1` (stereo unspecified), in that order: -0.933 (inactive), 1.23, -0.0183 and -0.255.
Consider `Cn1cnnc1SCC(=O)NNC(=O)COc1ccc(Br)cc1`, for which the z-score reads like this: (at 20 µM, stronger effect = lower value) 0.431 (inactive); under setting [1], 0.453; under setting [2], -0.218; under setting [3], -0.126.
For `CCNC(=S)Nc1ccc(OC(F)(F)F)cc1`, in that order: -0.827 (inactive), 0.129, -0.313 and 0.232.
For the molecule `Cc1ccc2nc(Nc3ncc4c(n3)CC(C)(C)CC4=O)nc(C)c2c1`, the z-score is 0.135 (inactive) (at 20 µM, stronger effect = lower value); 0.445 under setting [1]; -0.285 under setting [2]; -0.00084 under setting [3].
The matching figures for `O=C(CCCOc1ccccc1)NCc1ccco1`: 0.563 (inactive), -0.922, -0.00359 and 0.541.
The matching figures for `COc1cc(OC)nc(S(C)(=O)=O)n1`: 0.268 (inactive), -0.196, -0.228 and -0.13.
Turning to `C/C(=N\NC(=O)c1nc(C)cc(C)n1)c1ccccc1`, the z-score by setting is: (at 20 µM, stronger effect = lower value) 1.7 (inactive); under setting [1], -1.78; under setting [2], 0.199; under setting [3], 1.06.
As to `Cc1ccccc1C(=O)Nc1ccc(N2CCCCCC2)cc1`, the z-score is, setting by setting: (at 20 µM, stronger effect = lower value) -0.0609 (inactive); under setting [1], -0.96; under setting [2], 0.105; under setting [3], 0.497.
Regarding `Nc1ncnc(Nc2cccc(Cl)c2Cl)n1`, the z-score reads like this: (at 20 µM, stronger effect = lower value) -1.6 (inactive); under setting [1], 0.756; under setting [2], -0.225; under setting [3], -1.2.
For `Cc1cc(C)nc(S/C=C/C(=O)c2ccccc2)n1`, in that order: -5.15 (active), 1.04, 1.08 and -2.68.
Take `OCC(CO)(CO)NCc1ccc(-c2ccccc2)cc1`: the z-score by setting is: (at 20 µM, stronger effect = lower value) -0.998 (inactive); under setting [1], 0.791; under setting [2], -0.231; under setting [3], -0.299.
For `COCC1CCCN(Cc2nc(-c3ccc4c(c3)OCO4)no2)C1` (stereo unspecified), in that order: 0.118 (inactive), 0.19, -0.27 and 0.224.
The matching figures for `Cc1[nH]c2ccccc2c1C(=O)COC(=O)c1c(-c2ccccc2)noc1C`: -0.58 (inactive), 0.403, -0.281 and -0.747.
The matching figures for `O=C1c2ccccc2C(=O)N1Cc1cc(-c2ccccc2Cl)no1`: -0.0385 (inactive), -0.0908, -0.215 and 0.196.
In the case of `Cc1[nH]c(=O)c(C(=O)/C=C/c2ccccc2)c2c1CCCC2`, the z-score is -3.92 (active) (at 20 µM, stronger effect = lower value); 0.356 under setting [1]; 0.353 under setting [2]; -1.71 under setting [3].
`Cc1cc(SCC(=O)c2ccccc2)nc(SCC(=O)c2ccccc2)n1`: the z-score reads like this: (at 20 µM, stronger effect = lower value) 3.42 (inactive); under setting [1], -0.936; under setting [2], -0.199; under setting [3], -0.0972.
For `COc1ccc(NC(=O)/C(Cl)=C(/Cl)S(=O)Cc2ccc(C)cc2)cn1` (stereo unspecified), in that order: -5.02 (inactive), -1.31, 4.96 and -1.87.
As to `O=C1C=C(c2ccc(Cl)cc2)C(=O)N1Nc1ccccc1`, the z-score (at 20 µM, stronger effect = lower value) was -4.4 (active); the z-score under setting [1] stood at -0.124; the z-score under setting [2] is 2.35; the z-score under setting [3] was -1.87.
In the case of `CCN(Cc1nc2ccccc2c(=O)[nH]1)Cc1cc(=O)oc2cc(C)c(C)cc12`, the z-score is, setting by setting: (at 50 µM, stronger effect = lower value) 0.712 (inactive); (measured here: cell count per field, at 50 µM) 0.798; (measured here: cytoplasmic GR-EGFP intensity, at 50 µM, stronger effect = higher value) -0.276; (measured here: nuclear GR-EGFP intensity, at 50 µM, stronger effect = lower value) -0.426.
As for `COCCn1c(C)cc(C(=O)COC(=O)/C=C/c2cccc(OC)c2)c1C`, the z-score is -0.49 (inactive) (at 20 µM, stronger effect = lower value); 0.119 under setting [1]; -0.317 under setting [2]; -0.136 under setting [3].
Consider `Cc1ccc(CN2CCC(N3CCC(C(=O)NCC4CCCO4)CC3)CC2)o1` (stereo unspecified), for which the z-score is 0.0309 (inactive) (at 20 µM, stronger effect = lower value); -0.115 under setting [1]; -0.27 under setting [2]; 0.507 under setting [3].
Regarding `O=Cc1cn(Cc2ccccc2)nc1-c1cccnc1`, the z-score (at 20 µM, stronger effect = lower value) was -0.988 (inactive); the z-score under setting [1] was 0.721; the z-score under setting [2] is -0.215; the z-score under setting [3] is -0.566.
For the molecule `COc1ccc(Cl)cc1-n1c(C)cc(C(=O)OCC(=O)N2CC(=O)Nc3ccccc32)c1C`, the z-score by setting is: (at 20 µM, stronger effect = lower value) -0.945 (inactive); under setting [1], 0.925; under setting [2], -0.291; under setting [3], -0.693.
The matching figures for `CCCc1nc2oc3c(=O)[nH]cnc3c2c2c1COC(C)(C)C2`: -0.456 (inactive), 0.775, -0.274 and -0.288.
For `CCN(CC)C(=O)CSC1c2ccccc2C(=O)N1c1ccccc1` (stereo unspecified), in that order: 2.73 (inactive), -1.62, -0.173 and 0.99.
